Test results reported in ChEMBL document CHEMBL1135915, “Structure-activity relationships in 1,4-benzodioxan-related compounds. 7. Selectivity of 4-phenylchroman analogues for alpha(1)-adrenoreceptor subtypes” (J Med Chem, 2002).

Assays:
[1] = molecular target: T1, Alpha-1A adrenergic receptor (Rattus norvegicus, UniProt P43140); assay: Antagonistic affinity tested against isolated Rat Prostatic Vas Deferens Alpha-1A adrenergic receptor; assay type: functional, tissue-based; conditions: read-out: pA2 (converted)
T1 sequence (P43140 whole entry): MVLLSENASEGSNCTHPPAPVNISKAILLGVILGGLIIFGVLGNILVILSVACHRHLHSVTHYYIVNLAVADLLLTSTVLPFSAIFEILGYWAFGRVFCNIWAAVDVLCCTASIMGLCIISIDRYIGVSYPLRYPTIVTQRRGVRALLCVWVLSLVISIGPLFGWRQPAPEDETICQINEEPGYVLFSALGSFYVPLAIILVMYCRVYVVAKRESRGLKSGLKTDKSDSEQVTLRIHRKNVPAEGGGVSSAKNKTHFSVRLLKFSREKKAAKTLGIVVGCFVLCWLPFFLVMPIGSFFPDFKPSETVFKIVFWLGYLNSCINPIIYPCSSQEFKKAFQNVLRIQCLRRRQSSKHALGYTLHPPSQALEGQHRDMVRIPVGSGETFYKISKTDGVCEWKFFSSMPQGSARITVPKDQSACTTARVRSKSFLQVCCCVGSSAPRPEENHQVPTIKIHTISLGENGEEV

[2] = molecular target: T2, Alpha-1D adrenergic receptor (Rattus norvegicus, UniProt P23944); assay: Antagonistic affinity tested against isolated Rat Thoracic Aorta Alpha-1D adrenergic receptor; assay type: functional, tissue-based; conditions: read-out: pA2 (converted)
T2 sequence (P23944 whole entry): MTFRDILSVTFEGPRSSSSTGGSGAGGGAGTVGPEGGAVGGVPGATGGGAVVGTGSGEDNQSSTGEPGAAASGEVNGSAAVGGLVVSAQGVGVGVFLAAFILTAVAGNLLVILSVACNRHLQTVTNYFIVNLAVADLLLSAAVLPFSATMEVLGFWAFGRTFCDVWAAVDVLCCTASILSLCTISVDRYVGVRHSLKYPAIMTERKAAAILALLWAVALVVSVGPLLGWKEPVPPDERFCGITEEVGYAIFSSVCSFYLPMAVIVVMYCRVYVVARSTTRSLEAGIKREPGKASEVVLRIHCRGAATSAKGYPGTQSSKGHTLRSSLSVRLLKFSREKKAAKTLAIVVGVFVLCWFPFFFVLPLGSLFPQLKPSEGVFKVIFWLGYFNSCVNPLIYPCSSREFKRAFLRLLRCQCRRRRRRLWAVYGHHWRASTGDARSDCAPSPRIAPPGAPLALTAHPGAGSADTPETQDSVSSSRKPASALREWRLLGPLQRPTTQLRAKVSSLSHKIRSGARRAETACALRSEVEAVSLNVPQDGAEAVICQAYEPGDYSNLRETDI

[3] = molecular target: T1, Alpha-1A adrenergic receptor; assay: Antagonistic affinity tested against isolated Rat Prostate Alpha-1A adrenergic receptor; assay type: functional; conditions: read-out: pA2 (converted)
How it was run: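 Prostate strips from male Wistar rats (275-300 g), 2 g tension in modified Krebs at 37 °C, 95% O2/5% CO2, pH 7.4, primed with 1.0 µM (-)-noradrenaline. After 90 min wash, a cumulative noradrenaline curve was run, then a second after 30 min antagonist equilibration. Single antagonist concentration in the range 0.01-1 µM; pKB by van Rossum.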

[4] = molecular target: T3, Alpha-1D adrenergic receptor (Homo sapiens, UniProt P25100); assay: Affinity constant on CHO cells expressing Human recombinant Alpha-1D adrenergic receptor; assay type: cell-based
T3 sequence (P25100 whole entry): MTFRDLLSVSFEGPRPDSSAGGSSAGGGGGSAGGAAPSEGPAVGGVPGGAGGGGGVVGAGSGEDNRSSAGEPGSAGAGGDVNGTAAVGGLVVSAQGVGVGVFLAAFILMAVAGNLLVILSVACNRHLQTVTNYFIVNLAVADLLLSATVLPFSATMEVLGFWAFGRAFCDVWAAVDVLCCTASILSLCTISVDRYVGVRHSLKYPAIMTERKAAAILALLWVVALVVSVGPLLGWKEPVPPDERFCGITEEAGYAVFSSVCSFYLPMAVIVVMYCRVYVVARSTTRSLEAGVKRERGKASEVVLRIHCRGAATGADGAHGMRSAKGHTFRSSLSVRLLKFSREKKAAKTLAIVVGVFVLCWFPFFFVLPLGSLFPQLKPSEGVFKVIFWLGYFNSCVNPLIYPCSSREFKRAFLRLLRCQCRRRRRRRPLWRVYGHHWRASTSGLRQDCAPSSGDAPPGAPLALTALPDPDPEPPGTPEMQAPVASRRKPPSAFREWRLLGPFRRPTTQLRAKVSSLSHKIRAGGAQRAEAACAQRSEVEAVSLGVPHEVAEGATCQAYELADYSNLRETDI

[5] = molecular target: T4, Alpha-1A adrenergic receptor (Homo sapiens, UniProt P35348); assay: Affinity constant on CHO cells expressing Human recombinant Alpha-1A adrenergic receptor; assay type: cell-based
T4 sequence (P35348 whole entry): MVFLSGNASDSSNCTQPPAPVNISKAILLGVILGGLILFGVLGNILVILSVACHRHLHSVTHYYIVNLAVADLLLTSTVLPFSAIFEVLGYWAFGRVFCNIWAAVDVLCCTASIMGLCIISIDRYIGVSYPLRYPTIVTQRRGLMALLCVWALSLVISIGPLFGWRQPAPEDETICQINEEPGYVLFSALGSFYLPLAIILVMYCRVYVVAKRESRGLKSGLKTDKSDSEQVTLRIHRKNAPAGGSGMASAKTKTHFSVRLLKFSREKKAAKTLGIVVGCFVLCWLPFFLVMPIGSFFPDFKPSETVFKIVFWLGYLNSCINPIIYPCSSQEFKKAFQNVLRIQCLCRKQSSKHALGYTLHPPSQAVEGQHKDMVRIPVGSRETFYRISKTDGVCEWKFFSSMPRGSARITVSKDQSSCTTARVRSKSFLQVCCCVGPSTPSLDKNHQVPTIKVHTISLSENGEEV

[6] = molecular target: T5, Alpha-1B adrenergic receptor (Rattus norvegicus, UniProt P15823); assay: Antagonistic affinity tested against isolated Rat Spleen Alpha-1B adrenergic receptor; assay type: functional; conditions: read-out: pA2 (converted)
T5 sequence (P15823 whole entry): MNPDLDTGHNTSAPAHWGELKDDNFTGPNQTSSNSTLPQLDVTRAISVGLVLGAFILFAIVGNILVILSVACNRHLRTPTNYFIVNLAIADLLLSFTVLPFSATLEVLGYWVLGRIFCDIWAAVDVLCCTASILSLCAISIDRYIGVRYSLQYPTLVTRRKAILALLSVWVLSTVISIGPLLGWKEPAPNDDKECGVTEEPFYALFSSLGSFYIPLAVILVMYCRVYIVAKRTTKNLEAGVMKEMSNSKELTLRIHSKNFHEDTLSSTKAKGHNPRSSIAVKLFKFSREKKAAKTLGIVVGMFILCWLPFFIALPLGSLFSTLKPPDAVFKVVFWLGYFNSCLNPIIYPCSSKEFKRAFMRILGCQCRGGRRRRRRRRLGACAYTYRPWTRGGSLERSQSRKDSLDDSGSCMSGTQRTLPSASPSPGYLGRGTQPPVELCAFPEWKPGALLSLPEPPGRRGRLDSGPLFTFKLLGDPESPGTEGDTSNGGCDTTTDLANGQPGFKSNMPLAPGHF
How it was run: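 Rat spleen strips, 1 g resting tension, in Krebs with 4.0 µM propranolol and 0.01 mM K2EDTA, equilibrated 2 h. Cumulative isometric (-)-phenylephrine curves at 30 min intervals; the second served as control.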

[7] = molecular target: T6, Alpha-1B adrenergic receptor (Homo sapiens, UniProt P35368); assay: Affinity constant on CHO cells expressing Human recombinant Alpha-1B adrenergic receptor; assay type: cell-based
T6 sequence (P35368 whole entry): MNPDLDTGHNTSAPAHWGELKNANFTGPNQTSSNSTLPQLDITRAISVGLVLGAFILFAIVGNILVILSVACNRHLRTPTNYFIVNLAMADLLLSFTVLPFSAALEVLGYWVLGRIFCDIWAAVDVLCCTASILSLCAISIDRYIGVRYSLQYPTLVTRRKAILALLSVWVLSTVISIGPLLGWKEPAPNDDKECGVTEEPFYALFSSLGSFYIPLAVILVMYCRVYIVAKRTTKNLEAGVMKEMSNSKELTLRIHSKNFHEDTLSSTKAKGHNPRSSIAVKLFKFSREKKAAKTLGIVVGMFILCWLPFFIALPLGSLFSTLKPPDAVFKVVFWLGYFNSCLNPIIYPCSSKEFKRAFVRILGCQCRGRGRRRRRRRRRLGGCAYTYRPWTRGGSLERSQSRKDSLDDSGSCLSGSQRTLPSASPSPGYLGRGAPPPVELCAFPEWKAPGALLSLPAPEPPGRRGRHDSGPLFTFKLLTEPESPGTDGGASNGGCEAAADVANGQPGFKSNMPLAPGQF

[8] = molecular target: T7, 5-hydroxytryptamine receptor 1A (Homo sapiens, UniProt P08908); assay: Affinity constant on HeLa cells expressing Human recombinant 5-hydroxytryptamine receptor 1A
T7 sequence (P08908 whole entry): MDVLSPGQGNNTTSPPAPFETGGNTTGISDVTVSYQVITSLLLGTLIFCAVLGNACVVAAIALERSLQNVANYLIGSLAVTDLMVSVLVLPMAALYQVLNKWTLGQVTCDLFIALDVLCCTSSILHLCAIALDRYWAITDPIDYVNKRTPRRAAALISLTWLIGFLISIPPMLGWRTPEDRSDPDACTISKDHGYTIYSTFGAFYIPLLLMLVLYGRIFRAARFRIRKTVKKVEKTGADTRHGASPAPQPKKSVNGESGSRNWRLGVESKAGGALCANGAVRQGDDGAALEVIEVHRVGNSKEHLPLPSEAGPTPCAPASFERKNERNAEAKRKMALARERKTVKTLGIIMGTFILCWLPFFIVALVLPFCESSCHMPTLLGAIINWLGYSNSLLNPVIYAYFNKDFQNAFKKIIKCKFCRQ

Structure (SMILES) | Kb [1] [nM] | Kb [2] [nM] | Kb [3] [nM] | Ki [4] [nM] | Ki [5] [nM] | Kb [6] [nM] | Ki [7] [nM] | Ki [8] [nM]
COc1cccc(OC)c1OCCNCC1COc2ccccc2O1 (stereo not drawn) | 0.309 | 1.58 | 0.537 |  |  |  |  | 
COc1cccc(OC)c1OCCNCCOc1ccccc1Cc1ccccc1 | 58.9 | 16.6 | 33.9 | 3.63 | 0.398 | 67.6 | 2.82 | 10.7
COc1cccc(OC)c1OCCNC[C@H]1C[C@H](c2ccccc2)c2ccccc2S1 | 209 | 61.7 | 107 | 22.9 | 2.34 | 302 | 27.5 | 10.2
COc1cccc(OC)c1OCCNCC1CC(c2ccccc2)c2ccccc2C1=O (stereo not drawn) | 0.447 | 2 | 0.347 | 0.182 | 0.251 | 26.3 | 1.23 | 11
COc1cccc(OC)c1OCCNC[C@@H]1Oc2ccccc2O[C@H]1c1ccccc1 | 5.75 | 32.4 | 5.89 |  |  | 2510 |  | 
COc1cccc(OC)c1OCCNCC1CC(c2ccccc2)c2ccccc2S1 (stereo not drawn) | 6.17 | 17.4 | 4.9 | 0.437 | 0.0891 | 155 | 1.15 | 15.1
COc1cccc(OC)c1OCCNCC1Cc2ccccc2C(c2ccccc2)C1 (stereo not drawn) | 178 | 91.2 | 288 | 17 | 0.513 | 110 | 12.3 | 6.31
COc1ccccc1N1CCN(CCN2C(=O)CC3(CCCC3)CC2=O)CC1 [BMY-7378] |  |  |  |  |  | 33.1 | 708 | 0.372
COc1cccc(OC)c1OCCNC[C@@H]1C[C@H](c2ccccc2)c2ccccc2O1 | 1.32 | 0.275 | 1.12 | 0.0891 | 0.0501 | 28.8 | 0.0398 | 6.46
